From publication PMC3596460 (Nuclear medicine and biology, 2013)
Like-named read-outs stand apart in the source and are kept apart here.

Assays:
[1] = target: T1, human norepinephrine transporter (hNET) (Homo sapiens, UniProt P23975); assay: Saturation transport kinetics assays with intact C6-hNET cells; format: cell-based; settings: for Vmax / Km: intact C6-hNET cells, 5 min, 37 °C, mean ± SD, n = 4 or 5
[2] = target: T1, human norepinephrine transporter (hNET); assay: Saturation binding assays with [^3H]mazindol and C6-hNET membranes; settings: C6-hNET cell membranes, n = 4
Method in brief: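 The membranes were C6-hNET cell membranes, 100,000 × g pellets in 50 mM Tris/120 mM NaCl/5 mM KCl, pH 7.4, from different batches. Protein was measured by Lowry with BSA standards. Eight [3H]mazindol concentrations (0.25–25 nM) were tested, with specific binding in triplicate at each. A one-site binding nonlinear fit gave KD (nM) and Bmax (fmol/mg protein).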

[3] = system: norepinephrine transporter (NET); assay: NET transport kinetics / neuronal uptake in isolated perfused rat hearts; settings: isolated rat heart, ratio of Vmax and Km estimates
[4] = system: norepinephrine transporter (NET); settings: isolated rat heart, cited from earlier work
[5] = target: T1, human norepinephrine transporter (hNET); assay: Competitive inhibition of [^3H]mazindol binding to C6-hNET cell membranes
Method in brief: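 Rat C6 glioma cells stably expressing human NET were Dounce-homogenized, and membranes were pelleted at 100,000 × g and resuspended in 50 mM Tris, 120 mM NaCl, 5 mM KCl, pH 7.4. Each assay used 70–100 μg protein. Radioligand was [3H]mazindol, with desipramine defining nonspecific binding. Ten inhibitor concentrations were run in quadruplicate and normalized to % specific binding. A one-site competition fit gave IC50, converted to Ki by Cheng-Prusoff using the mean saturation KD.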

[6] = earlier studies, reference not given; cited from earlier work
[7] = [^3H]mazindol, homogenized C6-hNET cell membranes, Cheng-Prusoff, mean ± SD, n = 4 or 5

T1 sequence (P23975 whole entry): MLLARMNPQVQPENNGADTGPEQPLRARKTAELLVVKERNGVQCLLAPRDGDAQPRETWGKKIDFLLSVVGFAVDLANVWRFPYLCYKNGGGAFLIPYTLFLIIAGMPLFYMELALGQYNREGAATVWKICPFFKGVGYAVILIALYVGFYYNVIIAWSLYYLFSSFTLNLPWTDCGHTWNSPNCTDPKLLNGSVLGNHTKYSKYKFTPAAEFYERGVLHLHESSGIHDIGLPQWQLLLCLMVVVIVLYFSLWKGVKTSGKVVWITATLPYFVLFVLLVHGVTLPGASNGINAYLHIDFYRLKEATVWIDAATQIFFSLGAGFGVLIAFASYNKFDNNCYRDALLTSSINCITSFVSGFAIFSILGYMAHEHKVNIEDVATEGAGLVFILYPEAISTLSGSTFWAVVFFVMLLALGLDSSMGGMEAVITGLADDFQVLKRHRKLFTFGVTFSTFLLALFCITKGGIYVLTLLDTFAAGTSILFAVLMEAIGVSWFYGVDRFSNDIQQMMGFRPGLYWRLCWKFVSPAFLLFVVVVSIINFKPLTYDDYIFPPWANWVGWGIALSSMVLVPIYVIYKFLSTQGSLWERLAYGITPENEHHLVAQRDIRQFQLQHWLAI

What does the source list for `N=[11C](N)NCCc1cccc(O)c1` [MHPG, [^11C]meta-hydroxyphenethylguanidine]?
Vmax relative to PHPG ([1]; C6-hNET cells, comparator PHPG): 2.4 times higher; Vmax [1]: 7.83 ± 1.73 pmol/min/mg protein

For `OC1(c2ccc(Cl)cc2)c2ccccc2C2=NCCN21` (stereo not drawn) [[^3H]mazindol, [4′-^3H]Mazindol], which Bmax [2] is on record?
The Bmax was 457 ± 31 fmol/mg protein.

What about the Kd [2] of the same compound?
The Kd was 0.0012 µM.

For `N=[11C](N)NCCc1ccc(O)cc1` [PHPG, [^11C]para-hydroxyphenethylguanidine], which Vmax [1] is on record?
Its Vmax is 3.31 ± 0.40 pmol/min/mg protein.

Which results are given for `N=C(N)NCc1cccc([131I])c1` [MIBG, [^131I]metaiodobenzylguanidine]?
Vmax/Km ratio ([3]; ref DeGrado et al. [15]): 4.4 ml/min/g wet; Vmax ([4]; ref DeGrado et al. [15]): 0.23 nmol/min/g wet

With `N=C(N)NCC(O)c1cccc(O)c1` (single isomer, unassigned; (-)) [GMO, (−)-N-[^11C]guanyl-meta-octopamine] as the compound, how does the Ki [5, 7] read?
Its Ki is 20.3 ± 2.5 µM.

And the Km [1]?
The Km was 4.43 ± 0.31 µM.

With `N=C(N)NCCc1cc(O)ccc1F` [6F-MHPG, [^11C]6-fluoro-meta-hydroxyphenethylguanidine] as the compound, how does the Ki [5, 7] read?
Its Ki is 17.7 ± 0.5 µM.

And the Km [1]?
Its Km is 2.86 ± 0.43 µM.

Which Km ([4]; ref DeGrado et al. [15]) does the source give for `N=C(N)NCc1cccc(I)c1` [MIBG, [^131I]metaiodobenzylguanidine] here?
Its Km is 0.052 µM.

For `NC(N)=NCc1cccc(Br)c1` [MBBG, [^76Br]-meta-bromobenzylguanidine], which Km ([4]; ref Raffel et al. [16]) is on record?
Its Km is 0.11 ± 0.03 µM.

With `CNC[C@H](O)c1ccc(O)c(O)c1` [EPI, [^11C]-(−)-epinephrine] as the compound, how does the “log P” value [6] read?
Its value is −1.30.

What about the Ki [5] of the same compound?
The Ki was 68.4 ± 7.6 µM.

What about the “Km increase relative to NE” value ([1]; C6-hNET cells, comparator NE) of the same compound?
The value was 11 fold.

With `NC(N)=NCc1cccc([76Br])c1` [MBBG, [^76Br]-meta-bromobenzylguanidine] as the compound, how does the Vmax/Km ratio ([3]; ref Raffel et al. [16]) read?
Its Vmax/Km ratio is 3.0 ± 1.2 ml/min/g wet.

And the Vmax ([4]; ref Raffel et al. [16])?
The Vmax was 0.33 ± 0.10 nmol/min/g wet.

For `N=[11C](N)NCCc1cc(O)ccc1F` [6F-MHPG, [^11C]6-fluoro-meta-hydroxyphenethylguanidine], which “Km increase relative to MHPG” value ([1]; C6-hNET cells, comparator MHPG) is on record?
Its value is ~ 5 fold.

What about the “Vmax decrease relative to MHPG” value ([1]; C6-hNET cells, comparator MHPG) of the same compound?
Its value is ~ 50%.

What about the “Vmax/Km as percentage of the value for MHPG” value ([1]; C6-hNET cells, comparator MHPG) of the same compound?
The value was ~ 12%.

And the Vmax [1]?
The Vmax was 4.06 ± 0.66 pmol/min/mg protein.

For `N=C(N)NCCc1ccc(F)c(O)c1` [4F-MHPG, [^11C]4-fluoro-meta-hydroxyphenethylguanidine], which Ki [5, 7] is on record?
The Ki was 5.6 ± 0.5 µM.

What about the “Km increase relative to MHPG” value ([1]; C6-hNET cells, comparator MHPG) of the same compound?
The value was 5 fold.

And the Km [1]?
The Km was 2.57 ± 0.35 µM.

And the Vmax [1]?
The Vmax was 7.46 ± 0.64 pmol/min/mg protein.

For `N=C(N)NCCc1cccc(O)c1` [MHPG, [^11C]meta-hydroxyphenethylguanidine], which Ki [5, 7] is on record?
Its Ki is 4.9 ± 0.5 µM.

What about the Km [1] of the same compound?
The Km was 0.73 ± 0.2 µM.

Which results are given for [^11C]-(−)-meta- hydroxyephedrine?
log P [6]: 0.3; Ki [5, 7]: 43.2 ± 1.8 µM; Km [1]: 0.48 ± 0.08 µM; Vmax [1]: 5.43 ± 0.71 pmol/min/mg protein

For `N=[11C](N)NCC(O)c1cccc(O)c1` (single isomer, unassigned; (-)) [GMO, (−)-N-[^11C]guanyl-meta-octopamine], which “Km increase relative to MHPG” value ([1]; C6-hNET cells, comparator MHPG) is on record?
Its value is 6 fold.

What about the “Vmax decrease relative to MHPG” value ([1]; C6-hNET cells, comparator MHPG) of the same compound?
Its value is 30%.

And the “Vmax/Km ratio slower than for MHPG” value ([1]; C6-hNET cells, comparator MHPG)?
The value was ~ 9 times slower.

What about the Vmax [1] of the same compound?
The Vmax was 5.57 ± 0.30 pmol/min/mg protein.

Which Ki [5, 7] does the source give for `N=C(N)NCCc1ccc(O)cc1` [PHPG, [^11C]para-hydroxyphenethylguanidine] here?
Its Ki is 1.9 ± 0.2 µM.

What about the Km [1] of the same compound?
Its Km is 0.52 ± 0.06 µM.

For `NC[C@H](O)c1ccc(O)c(O)c1` [NE, [^3H]-(−)-norepinephrine], which Km ([4]; ref Iversen [14]) is on record?
The Km was 0.27 µM.

What about the Vmax ([4]; ref Iversen [14]) of the same compound?
Its Vmax is 1.18 ± 0.12 nmol/min/g wet.

With [^3H]dopamine [DA] as the compound, how does the Vmax/Km ratio ([3]; ref Hellmann et al. [11]) read?
Its Vmax/Km ratio is 2.10 ml/min/g wet.

And the Km ([4]; ref Hellmann et al. [11])?
Its Km is 0.69 µM.

And the Vmax ([4]; ref Hellmann et al. [11])?
Its Vmax is 1.45 nmol/min/g wet.

What about the Km [1] of the same compound?
The Km was 0.24 ± 0.04 µM.

And the Vmax [1]?
The Vmax was 2.91 ± 0.47 pmol/min/mg protein.
